In ChEMBL document CHEMBL5325481, “Examination of the Impact of Triazole Position within Linkers on Solubility and Lipophilicity of a CDK9 Degrader Series” (ACS Med Chem Lett, 2023):
≈ marks a conversion by molar mass, not a printed value.

Key:
[1] = Aqueous solubility of the compound; type: physicochemical
[2] = target: T1, Protein cereblon/Cyclin-dependent kinase 9 (Homo sapiens, UniProt P50750+Q96SW2); test: PROTAC activity at CRBN/CDK9 in human MOLM-13 cells assessed as induction of CDK9 degradation by measuring maximal efficacy at 0.01 to 5 uM incubated for 6 hrs by Western blot analysis relative to control; conditions: dose 0.01-5 µM
Target sequence in this assay (P50750 whole entry, looked up): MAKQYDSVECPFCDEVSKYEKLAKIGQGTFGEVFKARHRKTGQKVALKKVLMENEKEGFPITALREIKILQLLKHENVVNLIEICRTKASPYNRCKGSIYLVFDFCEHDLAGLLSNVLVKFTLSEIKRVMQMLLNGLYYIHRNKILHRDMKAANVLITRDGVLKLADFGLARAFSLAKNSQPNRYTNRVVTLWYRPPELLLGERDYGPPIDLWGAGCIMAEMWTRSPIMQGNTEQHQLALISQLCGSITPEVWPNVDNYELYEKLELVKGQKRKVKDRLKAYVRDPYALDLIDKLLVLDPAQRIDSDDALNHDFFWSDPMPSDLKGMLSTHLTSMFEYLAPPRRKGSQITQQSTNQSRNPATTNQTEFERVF
Target sequence in this assay (Q96SW2 whole entry, looked up): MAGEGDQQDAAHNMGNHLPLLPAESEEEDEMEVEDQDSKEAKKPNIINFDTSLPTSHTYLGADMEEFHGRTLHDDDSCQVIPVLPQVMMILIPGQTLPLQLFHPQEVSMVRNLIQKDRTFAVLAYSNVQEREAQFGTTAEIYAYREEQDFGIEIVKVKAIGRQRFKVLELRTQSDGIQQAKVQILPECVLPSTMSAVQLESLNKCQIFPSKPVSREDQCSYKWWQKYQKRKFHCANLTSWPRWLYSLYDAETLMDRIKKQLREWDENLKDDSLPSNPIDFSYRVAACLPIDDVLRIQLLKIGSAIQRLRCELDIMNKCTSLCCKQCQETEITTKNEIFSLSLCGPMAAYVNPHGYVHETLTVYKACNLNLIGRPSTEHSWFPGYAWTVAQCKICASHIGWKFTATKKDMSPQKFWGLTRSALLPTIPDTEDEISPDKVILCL

[3] = Lipophilicity, logK of compound at pH 7.7 in presence of 80% acetonitrile by HPLC analysis; type: physicochemical; conditions: buffer
[4] = Kinetic solubility of the compound at pH 7.4 incubated for 1.5 hrs under shaking condition by UV plate reader analysis; type: physicochemical; conditions: buffer, read-out: Kinetic_solubility
[5] = target: T1, Protein cereblon/Cyclin-dependent kinase 9; test: PROTAC activity at CRBN/CDK9 in human MOLM-13 cells assessed as induction of CDK9 degradation incubated for 6 hrs by Western blot analysis
Target sequence in this assay (P50750 whole entry): as the sequence (P50750 whole entry, looked up) above
Target sequence in this assay (Q96SW2 whole entry): as the sequence (Q96SW2 whole entry, looked up) above

MV4-11 [6] = test: Antiproliferative activity against human MV4-11 cells assessed as inhibition of cell growth measured after 48 hrs by MTS assay; type: functional, cell-based; conditions: MV4-11, 48 h
MV4-11 [7] = test: Antiproliferative activity against human MV4-11 cells assessed as inhibition of cell growth measured after 48 hrs in presence of fetal bovine serum by MTS assay; type: functional
Outline: (§1)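 MV4-11 AML cells exposed to compound, with growth medium supplemented with either human serum or fetal bovine serum. Cytotoxicity IC50 was determined in each serum condition. The serum shift is the change in activity between human serum and fetal bovine serum.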

MV4-11 [8] = test: Antiproliferative activity against human MV4-11 cells assessed as fold decrease in cell growth measured after 48 hrs in presence of human serum by MTS assay; type: functional; outline: as §1
MV4-11 [9] = test: Antiproliferative activity against human MV4-11 cells assessed as inhibition of cell growth measured after 48 hrs in presence of human serum by MTS assay; type: functional; outline: as §1

| Compound | solubility [1] | Emax [2] | log K [3] | solubility kinetic at 1.5 h [4] | DC50 [5] | IC50 (MV4-11 [6]; read-out: IC50) | IC50 (MV4-11 [6]; read-out: pIC50 (converted)) | EC (MV4-11 [7]) | fold change (FC) (MV4-11 [8]) | EC (MV4-11 [9]) |
| --- | --- | --- | --- | --- | --- | --- | --- | --- | --- | --- |
| O=C1CCC(N2C(=O)c3cccc(OCCCCCn4cc(CCCCCN5CCC(NC(=O)c6n[nH]cc6NC(=O)c6c(Cl)cccc6Cl)CC5)nn4)c3C2=O)C(=O)N1 (configuration not stated) | 13.2 µM (≈ 11.4 µg/mL) | 68.5% | 0.112 | 13.2 µM (≈ 11.4 µg/mL) | 950 nM | 130 nM | 126 nM | – | – | – |
| O=C1CCC(N2C(=O)c3cccc(OCCCCCCCCn4cc(CCN5CCC(NC(=O)c6n[nH]cc6NC(=O)c6c(Cl)cccc6Cl)CC5)nn4)c3C2=O)C(=O)N1 (configuration not stated) | 5.65 µM (≈ 4.87 µg/mL) | 88.3% | 0.146 | 5.65 µM (≈ 4.87 µg/mL) | 60 nM | 50 nM | 50.1 nM | 46.9 nM | 20 | 881.9 nM |
| O=C1CCC(N2C(=O)c3cccc(OCCCCn4cc(CCCCN5CCC(NC(=O)c6n[nH]cc6NC(=O)c6c(Cl)cccc6Cl)CC5)nn4)c3C2=O)C(=O)N1 (configuration not stated) | ≥ 40 µM | 79.1% | 0.084 | 40.9 µM (≈ 34.1 µg/mL) | 70 nM | 190 nM | 200 nM | 190.1 nM | 3 | 69.3 nM |
| O=C1CCC(N2C(=O)c3cccc(OCCCCCn4cc(CCCCN5CCC(NC(=O)c6n[nH]cc6NC(=O)c6c(Cl)cccc6Cl)CC5)nn4)c3C2=O)C(=O)N1 (configuration not stated) | – | 67.5% | 0.1 | 12.4 µM (≈ 10.5 µg/mL) | 130 nM | 240 nM | 251 nM | – | – | – |
| O=C1CCC(N2C(=O)c3cccc(OCCCCn4cc(CCCCCN5CCC(NC(=O)c6n[nH]cc6NC(=O)c6c(Cl)cccc6Cl)CC5)nn4)c3C2=O)C(=O)N1 (configuration not stated) | – | 58.6% | 0.106 | 31.3 µM (≈ 26.5 µg/mL) | 400 nM | 190 nM | 200 nM | – | – | – |
| O=C(NC1CCNCC1)c1n[nH]cc1NC(=O)c1c(Cl)cccc1Cl [AT-7519] | – | – | 0.134 | 512 µM (≈ 196 µg/mL) | – | 120 nM | 126 nM | – | – | – |

Now from value to molecule, other results behind:

| solubility [1] | Emax [2] | log K [3] | solubility kinetic at 1.5 h [4] | DC50 [5] | IC50 (MV4-11 [6]; read-out: IC50) | IC50 (MV4-11 [6]; read-out: pIC50 (converted)) | Compound | EC (MV4-11 [7]) | fold change (FC) (MV4-11 [8]) | EC (MV4-11 [9]) |
| --- | --- | --- | --- | --- | --- | --- | --- | --- | --- | --- |
| – | 88.6% | 0.197 | 3.42 µM (≈ 3.14 µg/mL) | 40 nM | 10 nM | 7.94 nM | O=C1CCC(N2C(=O)c3cccc(OCCCCn4cc(CCCCCCCCCCN5CCC(NC(=O)c6n[nH]cc6NC(=O)c6c(Cl)cccc6Cl)CC5)nn4)c3C2=O)C(=O)N1 (configuration not stated) | 8.8 nM | 3 | 28.6 nM |
| – | 70.1% | 0.14 | 5.46 µM (≈ 4.86 µg/mL) | 100 nM | 50 nM | 50.1 nM | O=C1CCC(N2C(=O)c3cccc(OCCCCCCCn4cc(CCCCCN5CCC(NC(=O)c6n[nH]cc6NC(=O)c6c(Cl)cccc6Cl)CC5)nn4)c3C2=O)C(=O)N1 (configuration not stated) | – | – | – |
| – | 86.2% | 0.184 | 2.38 µM (≈ 2.18 µg/mL) | 70 nM | 70 nM | 79.4 nM | O=C1CCC(N2C(=O)c3cccc(OCCCCCCCCn4cc(CCCCCCN5CCC(NC(=O)c6n[nH]cc6NC(=O)c6c(Cl)cccc6Cl)CC5)nn4)c3C2=O)C(=O)N1 (configuration not stated) | – | – | – |
| – | 78% | 0.176 | 4.7 µM (≈ 4.31 µg/mL) | 60 nM | 60 nM | 63.1 nM | O=C1CCC(N2C(=O)c3cccc(OCCCCCCCn4cc(CCCCCCCN5CCC(NC(=O)c6n[nH]cc6NC(=O)c6c(Cl)cccc6Cl)CC5)nn4)c3C2=O)C(=O)N1 (configuration not stated) | – | – | – |
| 12.9 µM (≈ 11.1 µg/mL) | 75.3% | 0.116 | 12.9 µM (≈ 11.1 µg/mL) | 100 nM | 70 nM | 79.4 nM | O=C1CCC(N2C(=O)c3cccc(OCCCCn4cc(CCCCCCN5CCC(NC(=O)c6n[nH]cc6NC(=O)c6c(Cl)cccc6Cl)CC5)nn4)c3C2=O)C(=O)N1 (configuration not stated) | – | – | – |
